Reference: ChEMBL document CHEMBL1221182, “Functional characterization of IRESes by an inhibitor of the RNA helicase eIF4A” (Nat Chem Biol, 2006)

Target: Eukaryotic initiation factor 4A-I (Mus musculus, UniProt P60843)
Assay: Inhibition of eIF4A-mediated cap-dependent protein synthesis in FF-HCV-Ren mRNA transfected Swiss mouse Krebs2 cell extract by [35S]methionine metabolic labeling study
How it was run: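 Cell-free translation in Krebs-2 extracts programmed with capped bicistronic FF-HCV-Ren transcript: cap-dependent firefly cistron, HCV IRES-driven renilla cistron. Final mRNA 5 µg ml⁻¹, K⁺ 100 mM, compound titrated. Controls carry a matched final DMSO level. Products labeled with [³⁵S]methionine, separated by 10% SDS-PAGE, and autoradiographed. Luciferase activities are read by luminometer and expressed relative to vehicle reactions.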

Eukaryotic initiation factor 4A-I, sequence (P60843 whole entry): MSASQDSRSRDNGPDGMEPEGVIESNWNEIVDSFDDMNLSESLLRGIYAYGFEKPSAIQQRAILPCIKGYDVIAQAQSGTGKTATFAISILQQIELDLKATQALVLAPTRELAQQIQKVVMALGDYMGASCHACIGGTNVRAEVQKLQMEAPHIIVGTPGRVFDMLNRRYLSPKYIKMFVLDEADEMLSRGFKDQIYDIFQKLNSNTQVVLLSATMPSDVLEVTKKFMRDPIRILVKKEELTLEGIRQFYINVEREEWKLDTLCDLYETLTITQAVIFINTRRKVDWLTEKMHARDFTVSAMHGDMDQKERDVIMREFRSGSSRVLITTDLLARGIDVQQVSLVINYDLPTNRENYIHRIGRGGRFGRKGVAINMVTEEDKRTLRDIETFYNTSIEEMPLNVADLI

| Structure (SMILES) | IC50 |
| --- | --- |
| C[C@H]1C[C@]2(O[C@H]3C[C@H]4[C@@H]5CC[C@H]6C[C@H](O)CC[C@]6(C)[C@H]5[C@@H](O)C[C@]4(C)[C@H]3[C@@]2(C)O)OC1(C)C [EPIHIPPURISTANOL] | > 100 µM |
| CC(=O)O[C@@H]1CC[C@@]2(C)[C@@H](CC[C@@H]3[C@@H]2[C@@H](OC(C)=O)C[C@@]2(C)[C@H]3C[C@@H]3O[C@]4(C[C@H](C)C(C)(C)O4)[C@](C)(O)[C@@H]32)C1 | > 100 µM |
| C[C@H]1C[C@@]2(O[C@H]3C[C@H]4[C@@H]5CC[C@H]6C[C@H](O)[C@H](OC(=O)CCCC(=O)O)C[C@]6(C)[C@H]5[C@@H](O)C[C@]4(C)[C@H]3[C@@]2(C)O)OC1(C)C | 2.6 µM |
| C[C@H]1C[C@]2(O[C@H]3C[C@H]4[C@@H]5CC[C@H]6CC(=O)CC[C@]6(C)[C@H]5C(=O)C[C@]4(C)[C@H]3[C@@]2(C)O)OC1(C)C | > 100 µM |
| C[C@H]1C[C@]2(O[C@H]3C[C@H]4[C@@H]5CC[C@H]6C[C@H](O)[C@H](OC(=O)CCCC(=O)O)C[C@]6(C)[C@H]5[C@@H](O)C[C@]4(C)[C@H]3[C@@]2(C)O)OC1(C)C | 35 µM |
| C[C@H]1C[C@@]2(O[C@H]3C[C@H]4[C@@H]5CC[C@H]6C[C@H](O)CC[C@]6(C)[C@H]5C(=O)C[C@]4(C)[C@H]3[C@@]2(C)O)OC1(C)C | 9 µM |

The next lines start with the values.

| IC50 | Structure (SMILES) |
| --- | --- |
| 52 µM | CC(=O)O[C@H]1C[C@@H]2CC[C@@H]3[C@H]([C@@H](O)C[C@@]4(C)[C@H]3C[C@@H]3O[C@]5(C[C@H](C)C(C)(C)O5)[C@](C)(O)[C@@H]34)[C@@]2(C)C[C@H]1O |
| 1.7 µM | CC(=O)O[C@H]1C[C@@H]2CC[C@@H]3[C@H]([C@@H](O)C[C@@]4(C)[C@H]3C[C@@H]3O[C@@]5(C[C@H](C)C(C)(C)O5)[C@](C)(O)[C@@H]34)[C@@]2(C)C[C@H]1O |
| 1.7 µM | C[C@H]1C[C@@]2(O[C@H]3C[C@H]4[C@@H]5CC[C@H]6C[C@H](O)[C@H](O)C[C@]6(C)[C@H]5[C@@H](O)C[C@]4(C)[C@H]3[C@@]2(C)O)OC1(C)C |
